In ChEMBL document CHEMBL3120069, “Chemical genetics-based discovery of indole derivatives as HCV NS5B polymerase inhibitors” (Eur J Med Chem, 2014):

What was measured:
Hepatitis C virus [1] = assay: Antiviral activity against Hepatitis C virus JFH-1 J6 genotype 2a infected in human Huh7.5 cells assessed as inhibition of viral core synthesis after 120 hrs by Western blot analysis; type: functional, organism-based
How it was run: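 J6/JFH1 RNA-transfected Huh7.5 cells, 1.5 × 10⁵ per well, given DMSO or increasing concentrations for 120 h. RIPA lysates with protease inhibitors, protein by Bradford; HCV core and β-actin by Western blot, core normalised to β-actin. EC50 from dose-response.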

Hepatitis C virus [2] = assay: Antiviral activity against Hepatitis C virus Con1 Bart79I genotype 1b infected in human Huh7.5 cells assessed as inhibition of NS5A S2204I mutant synthesis after 120 hrs by Western blot analysis; type: functional, organism-based; conditions: subtype 1b Con1 Bart79I
How it was run: (§1)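 Bart79I replicon Huh7.5 cells, 1.5×10⁵/well, treated with DMSO or compound. Dose series for 5 days (120 h), or 10 M for 24, 48, 72 h. Lysed in RIPA with protease inhibitors and protein quantified by Bradford. NS5A and β-actin measured by Western blot, with NS5A normalized to β-actin. EC50 and T1/2 taken from response curves.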

Hepatitis C virus [3] = assay: Antiviral activity against Hepatitis C virus Con1 Bart79I genotype 1b expressing YFP infected in human Huh7.5 cells assessed as NS5A S2204I mutant synthesis at 10 uM after 24 hrs by FACS analysis (reference value: 52.2%); type: functional, Hepacivirus hominis, subtype 1b Con1 Bart79I, Huh-7
How it was run: (§2)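 Huh7.5 cells stably carrying Bart79I-YFP subgenomic replicon (G418 selection), treated with DMSO or compound. Dose series over 5 days (120 h), or 10 M with sampling at 24, 48, 72 h. Cells washed, resuspended in PBS, and NS5A-YFP-positive cells counted by FACS. EC50 and T1/2 taken from response curves.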

Hepatitis C virus [4] = assay: Antiviral activity against Hepatitis C virus JFH-1 J6 genotype 2a infected in human Huh7.5 cells assessed as time required for reducing viral core level by half at 10 uM by Western blot analysis; type: functional, organism-based; conditions: Hepacivirus hominis, subtype 2a JFH1 J6, Huh-7
How it was run: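 J6/JFH1 RNA-transfected Huh7.5 cells on 10 µM compound, lysed at 24, 48, 72 h. HCV core and β-actin probed by Western blot, core intensity normalised to β-actin; T1/2 from the time-response curve.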

Hepatitis C virus [5] = assay: Antiviral activity against Hepatitis C virus JFH-1 J6 genotype 2a infected in human Huh7.5 cells assessed as time required for reducing viral RNA level by half at 10 uM by real time qRT-PCR analysis; type: functional, organism-based; conditions: Hepacivirus hominis, subtype 2a JFH1 J6, Huh-7
How it was run: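 J6/JFH1 RNA-transfected Huh7.5 cells held at 10 µM compound for increasing periods; HCV and host GAPDH RNA measured by real-time qRT-PCR. Triplicates, mean ± SD; T1/2 for halving viral RNA from the time-response curve.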

Hepatitis C virus [6] = assay: Antiviral activity against Hepatitis C virus Con1 Bart79I genotype 1b expressing YFP infected in human Huh7.5 cells assessed as inhibition of NS5A S2204I mutant synthesis after 120 hrs by FACS analysis; type: functional, organism-based; conditions: subtype 1b Con1 Bart79I; how it was run: as §2
Hepatitis C virus [7] = assay: Antiviral activity against Hepatitis C virus Con1 Bart79I genotype 1b infected in human Huh7.5 cells assessed as inhibition of NS5A S2204I mutant synthesis at 10 uM by Western blot analysis; type: functional, organism-based; conditions: Hepacivirus hominis, subtype 1b Con1 Bart79I, Huh-7, TDE = time-dependent effect; how it was run: as §1
Hepatitis C virus [8] = assay: Antiviral activity against Hepatitis C virus Con1 Bart79I genotype 1b expressing YFP/NS5A S2204I mutant infected in human Huh7.5 cells assessed as inhibition of viral RNA replication after 72 hrs by real time qRT-PCR analysis; conditions: subtype 1b Con1 Bart79I, Huh-7, 72 h
Hepatitis C virus [9] = assay: Antiviral activity against Hepatitis C virus Con1 Bart79I genotype 1b expressing YFP infected in human Huh7.5 cells assessed as time required for reducing viral core level by half at 10 uM by FACS analysis; type: functional, organism-based; conditions: Hepacivirus hominis, subtype 1b Con1 Bart79I, Huh-7, in the assay text read “viral NS5A-YFP level” for “viral core level”
How it was run: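 Huh7.5 cells stably carrying Bart79I-YFP subgenomic replicon (G418 750 mg/ml selection), exposed to compound at 10 µM; cells harvested at 24, 48, 72 h, washed, resuspended in PBS, NS5A-YFP-positive cell percentage read by FACS. T1/2 taken from the time-response curve.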

Hepatitis C virus [10] = assay: Antiviral activity against Hepatitis C virus Con1 Bart79I genotype 1b expressing YFP infected in human Huh7.5 cells assessed as inhibition of NS5A S2204I mutant synthesis at 10 uM by FACS analysis; type: functional, organism-based; conditions: Hepacivirus hominis, subtype 1b Con1 Bart79I, Huh-7, TDE = time-dependent effect; how it was run: as §2

C/C(=C\c1c[nH]c2ccc(C#N)cc12)C(=O)Nc1ccc(C(C)(C)C)cc1
inhibition (Hepatitis C virus [1]; Hepacivirus hominis, subtype 2a JFH1 J6, Huh-7): Dose-dependent effect
EC50 (Hepatitis C virus [1]; subtype 2a JFH1 J6, Huh-7, 120 h): 2000 nM
inhibition (Hepatitis C virus [2]; Hepacivirus hominis, Huh-7): Dose-dependent effect
EC50 (Hepatitis C virus [2]; Huh-7, 120 h): 2500 nM
Activity (Hepatitis C virus [3]): 32.2%
T1/2 (Hepatitis C virus [4]): 19.6 h
T1/2 (Hepatitis C virus [5]): 17.2 h
inhibition (Hepatitis C virus [6]; Hepacivirus hominis, Huh-7): Dose-dependent effect
EC50 (Hepatitis C virus [6]; Huh-7, 120 h): 1030 nM
inhibition (Hepatitis C virus [7]): tde
EC50 (Hepatitis C virus [8]): 4770 nM
T1/2 (Hepatitis C virus [9]): 31.8 h
inhibition (Hepatitis C virus [10]): tde
